Assay results as given in publication PMC12306972 (Analytical and bioanalytical chemistry, 2023).

Target: EcCATI (type I chloramphenicol acetyltransferase) (Escherichia coli, UniProt P62577)
Assay: Direct ESI-MS
Format: binding
Conditions: for Cooperativity factor α: second ligand of the same type binding to EcCATI:1Ligand; for Cooperativity factor β: third ligand of the same type binding to EcCATI:2Ligands
Outline: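 Recombinant E. coli type I CAT (Rosetta2 BL21 DE3; heat step, anion-exchange, gel filtration) desalted into 200 mM ammonium acetate pH ~7.0 and mixed with ligand freshly prepared in the same buffer. Trimer at ~10 μM final, with the protein:ligand ratio varied by ligand. Nano-ESI on a Q-TWIMS-TOF under native-preserving settings. Bound/free abundance ratios were fitted to a stepwise three-site model giving intrinsic Kd, α and β. Values are mean ± SD.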

Chain of EcCATI (type I chloramphenicol acetyltransferase) (P62577 whole entry, looked up): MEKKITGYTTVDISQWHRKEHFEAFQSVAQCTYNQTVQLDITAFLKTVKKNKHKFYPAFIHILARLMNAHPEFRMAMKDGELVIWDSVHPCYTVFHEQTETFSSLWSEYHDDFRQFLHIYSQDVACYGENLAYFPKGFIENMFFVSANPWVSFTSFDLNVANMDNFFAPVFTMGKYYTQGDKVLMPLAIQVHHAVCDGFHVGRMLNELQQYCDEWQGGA

Row | Compound | Cooperativity factor α | Cooperativity factor β
1 | O=C(N[C@H](CO)[C@H](O)c1ccc([N+](=O)[O-])cc1)C(Cl)Cl [Chl, chloramphenicol] | 0.5 | 0.2
2 | CCSCCNC(=O)CCNC(=O)[C@H](O)C(C)(C)COP(=O)(O)OP(=O)(O)OC[C@H]1O[C@@H](n2cnc3c(N)ncnc32)[C@H](O)[C@@H]1OP(=O)(O)O [S-Et-CoA, S-ethyl-CoA] | 0.8 | 0.5
